Data from ChEMBL document CHEMBL1154414, “In vitro and in vivo activities of T-705 against arenavirus and bunyavirus infections” (Antimicrob Agents Chemother, 2007).

Assays:
[1] = Cytotoxicity against african green monkey Vero cells after 7 to 8 days by neutral-red dye uptake assay; assay type: cell-based; details: chlorocebus sabaeus
Procedure, shortened: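 Subconfluent (50-70%) Vero cells received half-log drug dilutions without virus and were held at 37°C, 5% CO2 for 7-8 days. Cells were stained with 0.034% neutral red for 2 h, and the dye was extracted 30 min in ethanol with Sorenson's citrate buffer. Absorbance was read at 540 nm as % of untreated controls. CC50 was derived by regression.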

[2] = Selectivity index, ratio of CC50 for african green monkey Vero cells to EC50 for Tacaribe virus TRVL11573; assay type: toxicity, cell-based; details: read-out: Ratio CC50/EC50
[3] = Cytotoxicity against african green monkey Vero 76 cells assessed as cell viability after 3 to 5 days; assay type: cell-based; details: chlorocebus sabaeus
[4] = Selectivity index, ratio of CC50 for african green monkey Vero 76 cells to EC50 for Punta Toro virus Adames; assay type: toxicity, cell-based; details: read-out: Ratio CC50/EC50
Mus musculus [5] = assay: % Compound cleared in virus-infected po dosed mouse after 6 hrs; assay type: ADME, organism-based; details: in vivo
[6] = Selectivity index, ratio of CC50 for african green monkey Vero cells to EC50 for Junin virus Candid-1; assay type: toxicity, cell-based; details: read-out: Ratio CC50/EC50
[7] = Metabolic stability in po dosed mouse assessed as drug remaining after 6 hrs; assay type: ADME, organism-based; details: in vivo, read-out: Stability
[8] = Selectivity index, ratio of CC50 for african green monkey Vero 76 cells to EC50 for Rift Valley fever virus MP-12; assay type: toxicity, cell-based; details: read-out: Ratio CC50/EC50
Mus musculus [9] = species: Mus musculus; details: in vivo, po
[10] = Selectivity index, ratio of CC50 for african green monkey Vero 76 cells to EC50 for La Crosse virus; assay type: toxicity, cell-based; details: read-out: Ratio CC50/EC50
Syrian golden hamster = details: in vivo, po, 72 h
[11] = Selectivity index, ratio of CC50 for african green monkey Vero 76 cells to EC50 for Sandfly fever Naples virus; assay type: toxicity, cell-based; details: read-out: Ratio CC50/EC50
[12] = Selectivity index, ratio of CC50 for african green monkey Vero cells to EC50 for Pichinde virus An 4763; assay type: toxicity, cell-based; details: read-out: Ratio CC50/EC50

Structure (SMILES): NC(=O)c1nc(F)c[nH]c1=O [FAVIPIRAVIR]
- CC50 [1]: 1110 µM
- selectivity ratio [2]: 227
- CC50 [3]: > 6260 µM
- selectivity ratio [4]: > 33
- %Cleared (Mus musculus [5]): > 90%
- selectivity ratio [6]: 239
- remaining at 6 h [7]: 10%
- selectivity ratio [8]: > 196
- LD50 (Mus musculus [9]): 707 mg/kg/day
- selectivity ratio [10]: > 199
- LD50 (Syrian golden hamster): 1500 mg/kg/day
- selectivity ratio [11]: > 55
- selectivity ratio [12]: 186
